The values below come from ChEMBL document CHEMBL3352510, “Anti-Inflammatory Spirostanol and Furostanol Saponins from Solanum macaonense” (J Nat Prod, 2014).

Active and inactive are the calls of the source. The calls are words filed in the database; no cut-off is given here.

Data set [1] concerns Neutrophil. The data set is described as follows: Inhibition of FMLP/CB-stimulated superoxide production in human neutrophils preincubated for 5 mins before FMLP/CB treatment by spectrophotometry. In kind it is functional, cell-based. In short, it runs like this:
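Neutrophils equilibrated with ferricytochrome c (0.5 mg/mL) and 1 mM Ca2+ at 37 °C for 2 min, treated with compound for 5 min, primed with cytochalasin B (1 μg/mL) for 3 min, then stimulated with FMLP 100 nM for 10 min. IC50 given as mean ± SEM, n = 3 or 4. Diphenyleneiodonium as positive control.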

The nature of data set [2]: Cytotoxicity against human neutrophils assessed as reduction in cell viability up to 10 uM by LDH release assay. The conditions noted are these: neutrophil. In kind it is cell-based. In a few lines: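 Neutrophils held in Ca2+-free HBSS, pH 7.4, at 4 °C before use. Compounds tested up to 10 μM. Membrane damage scored as LDH in cell-free medium, expressed as a percentage of total LDH release.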
On the technique in general: LDH in the medium is a marker of cell lysis.

For another data set, the system named is RBL-2H3. The data set is described as follows: Anti-inflammatory activity in rat RBL2H3 cells assessed as inhibition of beta-hexosaminidase release at 1 to 64 uM after 48 hrs by degranulation assay relative to control. In kind it is functional, cell-based. In short, it runs like this:
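RBL-2H3 cells grown in DMEM/F12 with 10% FBS, seeded at 10^4 cells/well, exposed to compound (0, 1, 4, 16, 64 μM) for 48 h. Sensitized overnight with anti-DNP IgE ([…]), washed in Tyrode's buffer, then challenged with DNP-BSA (0.1 μg/mL) for 1 h. Reaction stopped on ice. Supernatant incubated 1 h with p-nitrophenyl-N-acetyl-D-glucosaminide (0.1 M, citrate buffer), stopped with bicarbonate, read at 405 nm. Release % = (sample − background)/(total lysate − background) × 100. Dexamethasone 100 nM as positive control.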

Data set [3] is described as follows: Cytotoxicity against rat RBL2H3 cells assessed as reduction in cell viability by MTT assay. In kind it is cell-based. Particulars: rbl-2h3. In short, it runs like this:
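Viability of RBL-2H3 cells by MTT, run alongside the degranulation assay. Cells cultured in DMEM/F12 with 10% FBS and exposed to compound at 0–64 μM.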
(Tetrazolium dyes change colour on reduction, which living cells bring about.)

Data set [4] deals with Neutrophil. The data set is described as follows: Inhibition of FMLP/CB-stimulated elastase release in human neutrophils preincubated for 5 mins before FMLP/CB treatment using MeO-Suc-Ala-Ala-Pro-Val-pnitroanilide by spectrophotometry. In kind it is functional, cell-based. In a few lines:
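Neutrophils, after hypotonic lysis of erythrocytes, kept in Ca2+-free HBSS pH 7.4. Equilibrated 2 min at 37 °C with MeO-Suc-Ala-Ala-Pro-Val-p-nitroanilide (100 μM), given compound for 5 min, then activated with FMLP 100 nM plus cytochalasin B 0.5 μg/mL. Absorbance at 405 nm tracked continuously and expressed as percent of drug-free activated control. IC50 reported as mean ± SEM, n = 3 or 4. Sivelestat as positive control.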

The nature of data set [5]: Antidegranulation activity in rat RBL2H3 cells assessed as inhibition of DNP-BSA-stimulated beta-hexosaminidase release.

The molecule `C[C@H](CC[C@@]1(O)O[C@H]2C[C@H]3[C@@H]4C[C@H](O)[C@H]5C[C@@H](O[C@@H]6O[C@H](CO)[C@@H](O)[C@H](O)[C@H]6O[C@@H]6O[C@@H](C)[C@H](O)[C@@H](O)[C@H]6O)CC[C@]5(C)[C@H]4CC[C@]3(C)[C@H]2[C@@H]1C)CO[C@@H]1O[C@H](CO)[C@@H](O)[C@H](O)[C@H]1O` gave a half-inhibitory concentration (IC50) with Neutrophil [1] of over 10 µM.

The molecule `CO[C@]1(CC[C@@H](C)CO[C@@H]2O[C@H](CO)[C@@H](O)[C@H](O)[C@H]2O)O[C@H]2C[C@H]3[C@@H]4C[C@H](O[C@@H]5O[C@H](C)[C@@H](O)[C@H](O[C@@H]6OC[C@@H](O)[C@H](O)[C@H]6O)[C@H]5O)[C@H]5CC(=O)CC[C@]5(C)[C@H]4CC[C@]3(C)[C@H]2[C@@H]1C` returned a half-inhibitory concentration (IC50) in the data set on Neutrophil [1] of over 10 µM.

In turn, `C[C@H]1CO[C@@]2(O[C@H]3C[C@H]4[C@@H]5C[C@H](O[C@@H]6O[C@H](C)[C@@H](O)[C@H](O[C@@H]7OC[C@@H](O)[C@H](O)[C@H]7O)[C@H]6O)[C@H]6C[C@@H](O)CC[C@]6(C)[C@H]5CC[C@]4(C)[C@H]3[C@@H]2C)[C@@H](O)C1` had an IC50 with Neutrophil [1] of over 10 µM.

`C[C@@H]1CC[C@@]2(OC1)O[C@H]1C[C@H]3[C@@H]4C[C@H](O[C@@H]5OC[C@@H](O)[C@H](O[C@@H]6OC[C@@H](O)[C@H](O)[C@H]6O)[C@H]5O)[C@H]5C[C@@H](O)CC[C@]5(C)[C@H]4CC[C@]3(C)[C@H]1[C@@H]2C`: the Activity entry was “Non-toxic” in data set [2] and “Active” in data set [3]. In the data set with RBL-2H3, the outcome was inactive. The IC50 in the data set on Neutrophil [1] is over 10 µM; in the data set on Neutrophil [4], 4.2 µM.

In the case of `CC1=C(CC[C@@H](C)CO[C@@H]2O[C@H](CO)[C@@H](O)[C@H](O)[C@H]2O)O[C@H]2C[C@H]3[C@@H]4C[C@H](O[C@@H]5O[C@H](C)[C@@H](O)[C@H](O[C@@H]6OC[C@@H](O)[C@H](O)[C@H]6O)[C@H]5O)[C@H]5C[C@@H](O)CC[C@]5(C)[C@H]4CC[C@]3(C)[C@@H]12`, in the data set on Neutrophil [1], the half-maximal inhibitory concentration (IC50) is over 10 µM.

For the molecule `C[C@@H]1CC[C@@]2(OC1)O[C@H]1C[C@H]3[C@@H]4C[C@H](O)[C@H]5C[C@@H](O[C@@H]6O[C@H](CO)[C@@H](O[C@H]7O[C@@H](C)[C@H](O)[C@@H](O)[C@H]7O)[C@H](O)[C@H]6O[C@H]6O[C@@H](C)[C@H](O)[C@@H](O)[C@H]6O)CC[C@]5(C)[C@H]4CC[C@]3(C)[C@H]1[C@@H]2C`, in the data set on Neutrophil [1], the IC50 was over 10 µM.

For `C[C@@H]1CC[C@@]2(OC1)O[C@H]1C[C@H]3[C@@H]4C[C@H](O)[C@H]5C[C@@H](O)CC[C@]5(C)[C@H]4CC[C@]3(C)[C@H]1[C@@H]2C` [CHLOROGENIN], the results for the IC50 with Neutrophil [1] and with Neutrophil [4] were 6.1 µM and over 10 µM, respectively.

In the data set with Neutrophil [4], `CC(C)(C)C(=O)Oc1ccc(S(=O)(=O)Nc2ccccc2C(=O)NCC(=O)O)cc1` [SIVELESTAT] gave a concentration for half-maximal inhibition (IC50) of 50 µM.

For `CO[C@]1(CC[C@@H](C)CO[C@@H]2O[C@H](CO)[C@@H](O)[C@H](O)[C@H]2O)O[C@H]2C[C@H]3[C@@H]4C[C@H](O[C@@H]5O[C@H](C)[C@@H](O)[C@H](O[C@@H]6OC[C@@H](O)[C@H](O)[C@H]6O)[C@H]5O)[C@H]5C[C@@H](O)CC[C@]5(C)[C@H]4CC[C@]3(C)[C@H]2[C@@H]1C`, the IC50 in the data set on Neutrophil [1] was over 10 µM.

`C[C@@H]1CC[C@@]2(OC1)O[C@H]1C[C@H]3[C@@H]4C[C@H](O[C@@H]5O[C@H](CO)[C@@H](O)[C@H](O)[C@H]5O)[C@H]5C[C@@H](O)CC[C@]5(C)[C@H]4CC[C@]3(C)[C@H]1[C@@H]2C`: the IC50 with Neutrophil [1] is over 10 µM.

Turning to `C[C@H](CC[C@@]1(O)O[C@H]2C[C@H]3[C@@H]4C[C@H](O)[C@H]5C[C@@H](O[C@@H]6O[C@H](CO)[C@@H](O)[C@H](O)[C@H]6O)CC[C@]5(C)[C@H]4CC[C@]3(C)[C@H]2[C@@H]1C)CO[C@@H]1O[C@H](CO)[C@@H](O)[C@H](O)[C@H]1O`, the IC50 with Neutrophil [1] was over 10 µM.

As for `C[C@@H]1CC[C@@]2(OC1)O[C@H]1C[C@H]3[C@@H]4C[C@H](O[C@@H]5OC[C@@H](O)[C@H](O)[C@H]5O)[C@H]5C[C@@H](O)CC[C@]5(C)[C@H]4CC[C@]3(C)[C@H]1[C@@H]2C`, the Activity entry in data set [2] was “Non-toxic”. For the same molecule, the results for the half-maximal inhibitory concentration (IC50) with Neutrophil [1] and with Neutrophil [4] were 7.6 µM and 4.4 µM, respectively.

For the molecule `C[C@H](CC[C@@]1(O)O[C@H]2C[C@H]3[C@@H]4C[C@H](O[C@@H]5O[C@H](C)[C@@H](O)[C@H](O[C@@H]6OC[C@@H](O)[C@H](O)[C@H]6O)[C@H]5O)[C@H]5C[C@@H](O)CC[C@]5(C)[C@H]4CC[C@]3(C)[C@H]2[C@@H]1C)CO[C@@H]1O[C@H](CO)[C@@H](O)[C@H](O)[C@H]1O`, the IC50 in the data set on Neutrophil [1] is over 10 µM.

For `CC1=C(C(O)C[C@@H](C)CO[C@@H]2O[C@H](CO)[C@@H](O)[C@H](O)[C@H]2O)O[C@H]2C[C@H]3[C@@H]4C[C@H](O[C@@H]5O[C@H](C)[C@@H](O)[C@H](O[C@@H]6OC[C@@H](O)[C@H](O)[C@H]6O)[C@H]5O)[C@H]5C[C@@H](O)CC[C@]5(C)[C@H]4CC[C@]3(C)[C@@H]12` (stereo partly specified), the IC50 with Neutrophil [1] is over 10 µM.

For `C[C@@H]1CC[C@@]2(OC1)O[C@H]1C[C@H]3[C@@H]4C[C@H](O[C@@H]5O[C@H](C)[C@@H](O)[C@H](O)[C@H]5O)[C@H]5C[C@@H](O)CC[C@]5(C)[C@H]4CC[C@]3(C)[C@H]1[C@@H]2C`, in data set [2], the Activity result is recorded as “Non-toxic”. Further, the values for the IC50 in the data set with Neutrophil [1] and in the data set on Neutrophil [4] were 7 µM and 3.7 µM, respectively.

For the molecule `CO[C@]1(CC[C@@H](C)CO[C@@H]2O[C@H](CO)[C@@H](O)[C@H](O)[C@H]2O)O[C@H]2C[C@H]3[C@@H]4C[C@H](O[C@@H]5OC[C@@H](O)[C@H](O[C@@H]6OC[C@@H](O)[C@H](O)[C@H]6O)[C@H]5O)[C@H]5C[C@@H](O)CC[C@]5(C)[C@H]4CC[C@]3(C)[C@H]2[C@@H]1C`, the half-inhibitory concentration (IC50) in the data set with Neutrophil [1] was over 10 µM.

In the data set with Neutrophil [1], `c1ccc2c(c1)[I+]c1ccccc1-2` [DIPHENYLENEIODONIUM] yielded a 50% inhibitory concentration (IC50) of 0.8 µM.

Consider `C[C@@H]1CC[C@@]2(OC1)O[C@H]1C[C@H]3[C@@H]4C[C@H](O[C@@H]5O[C@H](C)[C@@H](O)[C@H](O[C@@H]6OC[C@@H](O)[C@H](O)[C@H]6O)[C@H]5O)[C@H]5C[C@@H](O)CC[C@]5(C)[C@H]4CC[C@]3(C)[C@H]1[C@@H]2C`, for which the IC50 was 4 µM in the data set on Neutrophil [1] and 1 µM with Neutrophil [4].

With `C[C@H](C/C=C1/O[C@H]2C[C@H]3[C@@H]4C[C@H](O[C@@H]5O[C@H](C)[C@@H](O)[C@H](O[C@@H]6OC[C@@H](O)[C@H](O)[C@H]6O)[C@H]5O)[C@H]5C[C@@H](O)CC[C@]5(C)[C@H]4CC[C@]3(C)[C@H]2[C@@]1(C)O)CO[C@@H]1O[C@H](CO)[C@@H](O)[C@H](O)[C@H]1O`, the concentration for half-maximal inhibition (IC50) with Neutrophil [1] is over 10 µM.

`C[C@@H]1CC[C@@]2(OC1)O[C@H]1C[C@H]3[C@@H]4C[C@H](O[C@@H]5O[C@H](C)[C@@H](O)[C@H](O)[C@H]5O)[C@H]5C[C@@H](O[C@@H]6O[C@H](CO)[C@@H](O)[C@H](O)[C@H]6O)CC[C@]5(C)[C@H]4CC[C@]3(C)[C@H]1[C@@H]2C` yielded an IC50 with Neutrophil [1] of over 10 µM.

Regarding `C[C@H](CC[C@@]1(O)O[C@H]2C[C@H]3[C@@H]4C[C@H](O[C@@H]5O[C@H](C)[C@@H](O)[C@H](O)[C@H]5O)[C@H]5C[C@@H](O[C@@H]6O[C@H](CO)[C@@H](O)[C@H](O)[C@H]6O)CC[C@]5(C)[C@H]4CC[C@]3(C)[C@H]2[C@@H]1C)CO[C@@H]1O[C@H](CO)[C@@H](O)[C@H](O)[C@H]1O`, the 50% inhibitory concentration (IC50) with Neutrophil [1] was over 10 µM.

For `C[C@@H]1CC[C@@]2(OC1)O[C@H]1C[C@H]3[C@@H]4C[C@H](O[C@@H]5O[C@H](C)[C@@H](O)[C@H](O[C@@H]6OC[C@@H](O)[C@H](O)[C@H]6O)[C@H]5O)[C@H]5CC(=O)CC[C@]5(C)[C@H]4CC[C@]3(C)[C@H]1[C@@H]2C`, in data set [5], the inhibition of degranulation is over 90%. For the same molecule, the Activity result in data set [2] is “Non-toxic”. The result in the data set on RBL-2H3 was inactive. In addition, the IC50 is over 10 µM in the data set on Neutrophil [1] and 3.2 µM in the data set with Neutrophil [4].

For orientation: IC50 means the midpoint of a concentration-inhibition curve.
